Test results reported in PubChem BioAssay AID624084 (The Scripps Research Institute Molecular Screening Center, 2012).

Target: metallo-beta-lactamase IMP-1 (Pseudomonas aeruginosa)
Assay: inhibition constants against purified IMP-1 – biochemical, absorbance, Ki and Km, nonselective VIM-2 MBL inhibitor project, late-stage follow-up (AID 624084)
Details: recombinant IMP-1, nitrocefin hydrolysis absorbance 495 nm, kinetic
Procedure, shortened: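 Assay system: IMP-1 enzyme | Amount: IMP-1 enzyme at 0.1 nM final | Incubation: 6 min continuous absorbance reading at room temperature | Technique: Kinetic absorbance, 495 nm | Read-out: Ki from mixed-inhibition model fit | Repeats: Two replicate measurements | Doses: Multiple inhibitor concentrations crossed with varied substrate levels | Medium: pH 7.1 HEPES, ZnSO4, Brij 35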

With `CN1CCN(NC(=O)CN2C(=O)/C(=C/c3c(Cl)ccc(Cl)c3Cl)SC2=S)CC1` as the compound, how does the Ki read?
Its Ki is 0.93 µM.
